Screening results: PubChem BioAssay, several laboratories
NF-kB expr up = NF-kB expression increase, human neuronal cells; NF-kB reporter expression; active compounds read high; fold change at 12.5 µM; 190,000 tested, 1.6% active; in the data active = fold change above about 3.3
STAT1 inh = inhibitors of IFN-gamma induced STAT1 signaling; 200,000 tested, 0.35% active; inhibition, % at 5.5 µM; AID 920; NIH 3T3 STAT1-luciferase reporter, luminescence;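 active = inhibition above a set limit, the mean inhibition across all tested compounds plus 3 SD, cut at about 34% in these data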
STAT1 act-1 = STAT1 signaling activation; 200,000 tested, 2.6% active; NIH 3T3 STAT1-luciferase reporter, IFN-gamma, luminescence; 100% = IFN-gamma alone, no compound; AID 932; activation (% of control), % at 5.5 µM;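 active = activation above the screen-wide mean activation plus 3 SD, cut at about 130% in these data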
APP 5'UTR act = activates APP 5'UTR luciferase reporter; SH-SY5Y APP 5'UTR luciferase reporter, luminescence; zero percent = DMSO vehicle wells; activation, % at 2 µM; 190,000 tested, 1% active;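 active = activation above a set limit, based on mean plus 3 SD of controls, cut at about 140% in these data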
STAT3 act-1 = increases IL-6 driven STAT3 reporter signal. 190,000 tested, 0.91% active. activation (% of control), % at 5.6 µM. U3A cells, IL-6 STAT3-luciferase reporter, luminescence; 100% = signal with IL-6 EC80 alone;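 active = activation above the screen-wide mean of compound activation plus 3 SD, cut at about 130% in these data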
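Material: STAT3-luciferase reporter U3A cells. Controls: IL-6-treated wells, 100% activation. Read-out: % activation versus median of IL-6-stimulated wells. Probe or stimulus: IL-6 stimulus at 33 ng/mL final. Timing: compound 1 h, then IL-6 6 h at 37 °C. Signal: reporter luminescence signal.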
STAT3 inh = STAT3 signaling inhibition. 190,000 tested, 0.89% active. inhibition, % at 5.5 µM. U3A cells, IL-6 STAT3-luciferase reporter, luminescence; host cell line lacks STAT1. AID 862;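 active = inhibition above the mean inhibition across all screened compounds plus 3 SD, cut at about 44% in these data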
STAT3 act-2 = STAT3 activation, confirmation assay | shares compounds with STAT3 act-1 | 1,200 tested, 64% active | U3A STAT3-luciferase reporter, IL-6 potentiation, luminescence; U3A cells lack STAT1; 100 means same as IL-6 alone | potentiation (% of control), % at 5.7 µM;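 active = percent activation of the STAT3 luciferase reporter above a set limit taken from the earlier primary screen, cut at about 130% in these data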
NFkB act 2 = counter-screen for STAT3 activators: NF-kappaB activation; activation (% of control), % at 5.7 µM; shares compounds with STAT3 act-1; 1,200 tested, 11% active; human cells, NF-kappaB reporter activation; in the data active = activation above about 120%;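 note: reporter induced by TNF-alpha stimulation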
STAT1 act-2 = STAT1 activation in STAT3 activator counter-screen. activation (% of control), % at 5.7 µM. shares compounds with STAT3 act-1. 1,200 tested, 13% active. AID 1318. NIH 3T3 STAT1-luciferase reporter, IFN-gamma, luminescence;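 active = activation above the solvent-only control well mean plus 3 SD, set per screening run, cut at about 120% in these data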
Large screens that a line does not name were inactive (follow-up assays come after a bar, where shown). An excerpt weighted towards active compounds, which were near 4.9% of everything screened.

CCc1ccc(/C=C/C(=O)c2cc(Br)ccc(=O)c2O)cc1	STAT3 act-1 150 | STAT3 act-2 136 | NFkB act 2 inactive | STAT1 act-2 inactive
COC(=O)c1c(NC(=O)CN2CCN(C(=O)c3ccco3)CC2)c2cc(C)ccc2n1C	STAT3 act-1 139 | STAT3 act-2 141 | NFkB act 2 inactive | STAT1 act-2 inactive
COc1ccccc1C(=O)NC(=S)N1CCCc2ccccc21	none
O=C(NCC1OCCc2ccccc21)c1cc(COc2c(F)cccc2F)on1 (configuration not stated)	none
COc1ccccc1-c1nc(SCC(=O)O)n[nH]1	STAT3 act-1 137 | STAT3 act-2 inactive | NFkB act 2 inactive | STAT1 act-2 inactive
Cc1noc(C)c1COC(=O)c1ccccc1NC(=O)c1ccco1	none
Nc1nc(-c2ccc(Cl)cc2)nn1C(=O)c1cccs1	STAT3 act-1 146 | STAT3 act-2 145 | NFkB act 2 inactive | STAT1 act-2 inactive
Cn1c(/N=C/c2cc(Cl)ccc2O)nc2ccccc21	STAT3 act-1 156.6 | STAT3 act-2 inactive | NFkB act 2 inactive | STAT1 act-2 inactive
CC1=CCC2C(=O)N(CCc3c[nH]c4ccccc34)C(=O)C2C1 (configuration not stated)	STAT3 act-1 142 | STAT3 act-2 inactive | NFkB act 2 inactive | STAT1 act-2 inactive
COc1cccc(C(=O)OCC(=O)c2c[nH]c3ccccc23)c1O	STAT3 act-1 143.6 | STAT3 act-2 138.4 | NFkB act 2 inactive | STAT1 act-2 inactive
CC(=O)N(/N=C1\Sc2ccccc2C1=O)c1ccc(C)cc1C	none
CCCSc1nc2c3c(sc2c(=O)[nH]1)CC(C)(CC)OC3 (configuration not stated)	none (no result: NF-kB expr up)
Cc1ccc(CSc2nnc(-c3ccncc3)n2C)cc1	none
Cc1ccc(C)n1NC(=O)c1ccccc1O	STAT3 act-1 153 | STAT3 act-2 151 | NFkB act 2 inactive | STAT1 act-2 inactive
CC(C)(C)c1cc(NC(=O)c2ccc(OC3CCCC3)cc2)no1	none
CCOC(=O)C(C(=O)Nc1nc2ccccc2s1)C1CCCCC1 (configuration not stated)	STAT3 act-1 143 | STAT3 act-2 inactive | NFkB act 2 inactive | STAT1 act-2 inactive
CC(C)(C)c1ccc(-c2nc3n(c(=O)c2C#N)CCS3)cc1	none
Cc1oc(-c2ccccc2)nc1C(=O)Nc1nccs1	STAT3 act-1 140 | STAT3 act-2 142 | NFkB act 2 inactive | STAT1 act-2 inactive
Cc1cccc(NC(=O)CCNC(=O)c2ccco2)c1	none
OC1(CNCc2cn[nH]c2-c2cc3ccccc3o2)CCCCC1	none
Cc1ccc(-c2cc(-c3cccs3)[nH]n2)c(O)c1	NF-kB expr up 8.1, STAT3 act-1 164 | STAT3 act-2 140 | NFkB act 2 127 | STAT1 act-2 inactive
Cn1ncc(Cl)c1C(=O)N1CCc2ccccc21	STAT3 act-1 155 | STAT3 act-2 140 | NFkB act 2 inactive | STAT1 act-2 inactive
C/C(=N\NC(=O)c1ccccc1C)c1ccc(NC(=O)c2cccs2)cc1	none
CCOC(=O)CSc1ncnc2c1cnn2-c1ccccc1	STAT3 act-1 138 | STAT3 act-2 inactive | NFkB act 2 inactive | STAT1 act-2 inactive
COC(=O)c1ccc(CSc2nnc(NC(C)C)s2)o1	none
O=C(Nc1nnc(-c2ccccc2Cl)o1)c1nc2ccccc2s1	STAT3 act-1 159 | STAT3 act-2 140 | NFkB act 2 inactive | STAT1 act-2 inactive
COc1cccc(-n2c(SCC(=O)N3CCCCC3)nc3c([nH]c4ccccc43)c2=O)c1	none (no result: STAT3 act-1, STAT3 inh)
CCN(CC)CCCNC(=O)c1cc2c(-c3ccc(Cl)cc3)nn(C)c2s1	STAT3 act-1 161 | STAT3 act-2 156 | NFkB act 2 inactive | STAT1 act-2 inactive
Cc1cc(C(=O)N/N=C2\CC(=O)CC(C)(C)C2)c(C)n1-c1ccccc1	none
O=[N+]([O-])c1ccccc1C1Nc2cccc3cccc(c23)N1	STAT3 act-1 138 | STAT3 act-2 inactive | NFkB act 2 122 | STAT1 act-2 inactive
COc1cccc(-c2nnc(SCC(=O)Nc3cc(C)on3)o2)c1	none
CCOc1ccccc1NC(=O)c1nc(-c2ccccc2)oc1C	STAT3 act-1 141 | STAT3 act-2 inactive | NFkB act 2 inactive | STAT1 act-2 inactive
O=C(c1ccccc1)N1CCN2C(=O)c3ccccc3C12c1ccc(Cl)cc1 (configuration not stated)	STAT3 act-1 418 | STAT3 act-2 283 | NFkB act 2 inactive | STAT1 act-2 inactive
Cc1ccc2ncccc2c1NS(=O)(=O)c1ccccc1	none
Cn1c(=O)c2c(c3ccccc31)OC(=O)CC2c1cccnc1 (configuration not stated)	STAT3 act-1 137 | STAT3 act-2 inactive | NFkB act 2 inactive | STAT1 act-2 inactive
CCn1c(Sc2ccc([N+](=O)[O-])cn2)nnc1-c1ccco1	none
Cc1ccc(NC(=S)Nc2cccc3cnccc23)cc1	STAT3 act-1 137 | STAT3 act-2 143 | NFkB act 2 inactive | STAT1 act-2 inactive
O=C(CN1C(=O)S/C(=C/c2ccc(N3CCOCC3)cc2)C1=O)N1CCOCC1	none
COc1cc(/C=C2/NC(=O)N(Cc3ccccc3F)C2=O)ccc1O	none
COc1cccc(-n2c(N)c(-c3nc4ccccc4[nH]3)sc2=S)c1	none
CCC1=Nc2cc(C(=O)NCc3ccco3)ccc2Sc2ccc(C)cc21	STAT3 act-1 145 | STAT3 act-2 inactive | NFkB act 2 154 | STAT1 act-2 inactive
O=C(/C(=C(\[O-])c1ccccc1)[n+]1ccc2ccccc2c1)c1ccccc1	STAT3 act-1 138 | STAT3 act-2 151 | NFkB act 2 inactive | STAT1 act-2 inactive
CCN(CC)C(=O)CSC1=Nc2ccccc2C2=NC(Cc3c[nH]c4ccccc34)C(=O)N12 (configuration not stated)	STAT3 act-1 137 | STAT3 act-2 135 | NFkB act 2 inactive | STAT1 act-2 inactive
COc1cccc(C(=O)Nc2ccc(F)cc2F)c1	none
